Laboratory results taken from ChEMBL document CHEMBL1649531, “In vitro activity of garenoxacin against Streptococcus pneumoniae mutants with characterized resistance mechanisms” (2009).
Converted amounts (≈) assume the structure as drawn.

Tests used:
Format in all cases: functional
[1] = system: Streptococcus pneumoniae; assay: Antibacterial activity against Streptococcus pneumoniae D002 harboring parC Ser79Phe and gyrA Ser81Phe mutant genes assessed as mutation prevention concentration after 48 hrs
In short: (§1)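 A 200 μl culture at 10 log10 CFU/ml was spread on Mueller-Hinton II agar with 5% sheep blood containing drug at a range of concentrations, then incubated at 37°C in 5% CO2. MPC was taken as the lowest concentration preventing colony formation after 48 h. Determinations were done in duplicate.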

[2] = system: Streptococcus pneumoniae; assay: Antibacterial activity against Streptococcus pneumoniae S001 harboring parC Asp83Asn mutant and wild-type gyrA genes assessed as mutation prevention concentration after 48 hrs; in short: as §1
[3] = system: Streptococcus pneumoniae; assay: Antibacterial activity against Streptococcus pneumoniae S002 harboring parC Ser79Phe mutant and wild-type gyrA genes assessed as mutation prevention concentration after 48 hrs; in short: as §1
[4] = system: Streptococcus pneumoniae; assay: Antibacterial activity against Streptococcus pneumoniae S003 harboring wild-type parC and gyrA Ser81Phe mutant genes assessed as mutation prevention concentration after 48 hrs; in short: as §1
[5] = system: Streptococcus pneumoniae; assay: Antibacterial activity against Streptococcus pneumoniae W002 harboring wild-type parC and gyrA genes
[6] = system: Streptococcus pneumoniae; assay: Antibacterial activity against Streptococcus pneumoniae D001 harboring parC Ser79Phe and gyrA Gly85Lys mutant genes assessed as mutation prevention concentration after 48 hrs; in short: as §1
[7] = system: Streptococcus pneumoniae; assay: Antibacterial activity against Streptococcus pneumoniae S004 harboring wild-type parC and gyrA Gly85Asn mutant genes assessed as mutation prevention concentration after 48 hrs; in short: as §1
[8] = system: Streptococcus pneumoniae; assay: Antibacterial activity against Streptococcus pneumoniae W002 harboring wild-type parC and gyrA genes assessed as mutation prevention concentration after 48 hrs; in short: as §1
[9] = system: Streptococcus pneumoniae; assay: Antibacterial activity against Streptococcus pneumoniae D002 harboring parC Ser79Phe and gyrA Ser81Phe mutant genes
[10] = system: Streptococcus pneumoniae; assay: Antibacterial activity against Streptococcus pneumoniae D001 harboring parC Ser79Phe and gyrA Gly85Lys mutant genes
[11] = system: Streptococcus pneumoniae; assay: Antibacterial activity against Streptococcus pneumoniae W001 harboring wild-type parC and gyrA genes assessed as mutation prevention concentration after 48 hrs; in short: as §1
[12] = system: Streptococcus pneumoniae; assay: Antibacterial activity against Streptococcus pneumoniae W002
[13] = system: Streptococcus pneumoniae; assay: Antibacterial activity against Streptococcus pneumoniae S004
[14] = system: Streptococcus pneumoniae; assay: Antibacterial activity against Streptococcus pneumoniae S002 harboring parC Ser79Phe mutant and wild-type gyrA genes
[15] = system: Streptococcus pneumoniae; assay: Antibacterial activity against Streptococcus pneumoniae W001 harboring wild-type parC and gyrA genes
[16] = system: Streptococcus pneumoniae; assay: Antibacterial activity against Streptococcus pneumoniae S004 harboring wild-type parC and gyrA Gly85Asn mutant genes
[17] = system: Streptococcus pneumoniae; assay: Antibacterial activity against Streptococcus pneumoniae S001 assessed as resistant isolates with ParC79 mutation in quinolone resistance-determining regions
In short: (§2)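 Up to eight colonies per plate were grown individually, and genomic DNA was screened for ParC Ser79/Asp83 and GyrA Ser81/Gly85 changes by PCR-melting curve analysis with labelled hybridization probes. Sequences were confirmed by direct sequencing.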

[18] = system: Streptococcus pneumoniae; assay: Antibacterial activity against Streptococcus pneumoniae S004 assessed as resistant isolates with GyrA85 mutation in quinolone resistance-determining regions; in short: as §2
[19] = system: Streptococcus pneumoniae; assay: Antibacterial activity against Streptococcus pneumoniae S001
[20] = system: Streptococcus pneumoniae; assay: Antibacterial activity against Streptococcus pneumoniae W001 assessed as resistant isolates with GyrA85 mutation in quinolone resistance-determining regions; in short: as §2
[21] = system: Streptococcus pneumoniae; assay: Antibacterial activity against Streptococcus pneumoniae S003
[22] = system: Streptococcus pneumoniae; assay: Antibacterial activity against Streptococcus pneumoniae W001
[23] = system: Streptococcus pneumoniae; assay: Antibacterial activity against Streptococcus pneumoniae S001 assessed as resistant isolates with GyrA85 mutation in quinolone resistance-determining regions; in short: as §2
[24] = system: Streptococcus pneumoniae; assay: Antibacterial activity against Streptococcus pneumoniae S003 harboring wild-type parC and gyrA Ser81Phe mutant genes
[25] = system: Streptococcus pneumoniae; assay: Antibacterial activity against Streptococcus pneumoniae S001 harboring parC Asp83Asn mutant and wild-type gyrA genes
[26] = system: Streptococcus pneumoniae; assay: Antibacterial activity against Streptococcus pneumoniae D001 assessed as resistant isolates with GyrA81 mutation in quinolone resistance-determining regions; in short: as §2
[27] = system: Streptococcus pneumoniae; assay: Antibacterial activity against Streptococcus pneumoniae D002 assessed as resistant isolates with GyrA85 mutation in quinolone resistance-determining regions; in short: as §2
[28] = system: Streptococcus pneumoniae; assay: Antibacterial activity against Streptococcus pneumoniae S003 assessed as resistant isolates with ParC79 mutation in quinolone resistance-determining regions; in short: as §2
[29] = system: Streptococcus pneumoniae; assay: Antibacterial activity against Streptococcus pneumoniae S003 assessed as resistant isolates with ParC83 mutation in quinolone resistance-determining regions; in short: as §2
[30] = system: Streptococcus pneumoniae; assay: Antibacterial activity against Streptococcus pneumoniae W002 assessed as resistant isolates with ParC79 mutation in quinolone resistance-determining regions; in short: as §2
[31] = system: Streptococcus pneumoniae; assay: Antibacterial activity against Streptococcus pneumoniae W002 assessed as resistant isolates with GyrA85 mutation in quinolone resistance-determining regions; in short: as §2
[32] = system: Streptococcus pneumoniae; assay: Antibacterial activity against Streptococcus pneumoniae S002 assessed as resistant isolates with ParC83 mutation in quinolone resistance-determining regions; in short: as §2
[33] = system: Streptococcus pneumoniae; assay: Antibacterial activity against Streptococcus pneumoniae W002 assessed as resistant isolates with GyrA81 mutation in quinolone resistance-determining regions; in short: as §2
[34] = system: Streptococcus pneumoniae; assay: Antibacterial activity against Streptococcus pneumoniae D002 assessed as resistant isolates with ParC83 mutation in quinolone resistance-determining regions; in short: as §2
[35] = system: Streptococcus pneumoniae; assay: Antibacterial activity against Streptococcus pneumoniae S004 assessed as resistant isolates with ParC83 mutation in quinolone resistance-determining regions; in short: as §2
[36] = system: Streptococcus pneumoniae; assay: Antibacterial activity against Streptococcus pneumoniae W001 assessed as resistant isolates with ParC79 mutation in quinolone resistance-determining regions; in short: as §2
[37] = system: Streptococcus pneumoniae; assay: Antibacterial activity against Streptococcus pneumoniae S003 assessed as resistant isolates with GyrA85 mutation in quinolone resistance-determining regions; in short: as §2
[38] = system: Streptococcus pneumoniae; assay: Antibacterial activity against Streptococcus pneumoniae S001 assessed as resistant isolates with GyrA81 mutation in quinolone resistance-determining regions; in short: as §2
[39] = system: Streptococcus pneumoniae; assay: Antibacterial activity against Streptococcus pneumoniae D002
[40] = system: Streptococcus pneumoniae; assay: Antibacterial activity against Streptococcus pneumoniae S002
[41] = system: Streptococcus pneumoniae; assay: Antibacterial activity against Streptococcus pneumoniae S004 assessed as resistant isolates with ParC79 mutation in quinolone resistance-determining regions; in short: as §2
[42] = system: Streptococcus pneumoniae; assay: Antibacterial activity against Streptococcus pneumoniae W001 assessed as resistant isolates with ParC83 mutation in quinolone resistance-determining regions; in short: as §2
[43] = system: Streptococcus pneumoniae; assay: Antibacterial activity against Streptococcus pneumoniae D001
[44] = system: Streptococcus pneumoniae; assay: Antibacterial activity against Streptococcus pneumoniae W001 assessed as resistant isolates with GyrA81 mutation in quinolone resistance-determining regions; in short: as §2
[45] = system: Streptococcus pneumoniae; assay: Antibacterial activity against Streptococcus pneumoniae S002 assessed as resistant isolates with GyrA81 mutation in quinolone resistance-determining regions; in short: as §2
[46] = system: Streptococcus pneumoniae; assay: Antibacterial activity against Streptococcus pneumoniae W002 assessed as resistant isolates with ParC83 mutation in quinolone resistance-determining regions; in short: as §2
[47] = system: Streptococcus pneumoniae; assay: Antibacterial activity against Streptococcus pneumoniae S002 assessed as resistant isolates with GyrA85 mutation in quinolone resistance-determining regions; in short: as §2

For O=C(O)c1cn(C2CC2)c2cc(N3CCNCC3)c(F)cc2c1=O [CIPROFLOXACIN], the Activity [1] was 256 µg/mL, the Activity [2] was 128 µg/mL and the Activity [3] was 128 µg/mL. It also gave an Activity [4] of 64 µg/mL, an MIC [5] of 0.25 µg/mL (≈ 0.754 µM) and an Activity [6] of 256 µg/mL. It also gave an Activity [7] of 64 µg/mL, an Activity [8] of 8 µg/mL and an MIC [9] of 8 µg/mL (≈ 24.1 µM). The MIC [10] was 32 µg/mL (≈ 96.6 µM) and the Activity [11] was 8 µg/mL.
C[C@H]1NCc2cc(-c3ccc4c(=O)c(C(=O)O)cn(C5CC5)c4c3OC(F)F)ccc21 [GARENOXACIN] was tested, and the MIC [12] was 0.015 µg/mL (≈ 0.0352 µM), the MIC [13] was 0.06 µg/mL (≈ 0.141 µM) and the MIC [14] was 0.06 µg/mL (≈ 0.141 µM). It also gave an MIC [15] of 0.015 µg/mL (≈ 0.0352 µM), an MIC [16] of 0.06 µg/mL (≈ 0.141 µM) and an Activity [17] of 0%. For the same compound, the Activity [1] was 4 µg/mL, the Activity [18] was 0% and the MIC [19] was 0.03 µg/mL (≈ 0.0704 µM). For the same compound, the Activity [20] was 12%, the MIC [21] was 0.06 µg/mL (≈ 0.141 µM) and the MIC [22] was 0.015 µg/mL (≈ 0.0352 µM). For the same compound, the Activity [23] was 0%, the MIC [24] was 0.06 µg/mL (≈ 0.141 µM) and the MIC [25] was 0.03 µg/mL (≈ 0.0704 µM). The Activity [26] was 70%, the Activity [27] was 50% and the Activity [28] was 65%. It also gave an Activity [29] of 0%, an Activity [30] of 0% and an Activity [31] of 0%. For the same compound, the Activity [2] was 1 µg/mL, the Activity [32] was 0% and the Activity [3] was 1 µg/mL. The Activity [4] was 2 µg/mL, the Activity [33] was 67% and the Activity [34] was 21%. For the same compound, the Activity [35] was 0%, the MIC [5] was 0.015 µg/mL (≈ 0.0352 µM) and the Activity [36] was 0%. The Activity [37] was 0%, the Activity [6] was 4 µg/mL and the Activity [38] was 77%. The MIC [39] was 0.5 µg/mL (≈ 1.17 µM), the Activity [7] was 2 µg/mL and the MIC [40] was 0.06 µg/mL (≈ 0.141 µM). The Activity [41] was 56%, the Activity [42] was 0% and the MIC [43] was 0.25 µg/mL (≈ 0.586 µM). The Activity [44] was 50%, the Activity [8] was 0.12 µg/mL and the Activity [45] was 48%. For the same compound, the Activity [46] was 0%, the MIC [9] was 0.5 µg/mL (≈ 1.17 µM) and the MIC [10] was 0.25 µg/mL (≈ 0.586 µM). It also gave an Activity [11] of 0.12 µg/mL and an Activity [47] of 9%.
